Data on 21 compounds can be found in ChEMBL document CHEMBL4364257, “Discovery of novel Bcr-AblT315I inhibitors with flexible linker. Part 1: Confirmation optimization of phenyl-1H-indazol-3-amine as hinge binding moiety” (Eur J Med Chem, 2019).

As usually defined, the IC50 is the point on the concentration scale where inhibition reaches its midpoint.

Series [1] relates to K562. As to the kind of experiment: Antiproliferative activity against human BCR/ABL positive K562 cells assessed as growth inhibition measured after 48 hrs by MTT assay. The format is functional, cell-based. The note with it: K562, 48 h. The method, boiled down:
(§1)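 K562 and K562R (T315I) cells grown in RPMI 1640 + 10% FBS; 2500 cells/well seeded, 12 h at 37 °C, 5% CO2, then compounds at indicated final concentrations for 48 h. MTT 0.5 mg/mL final, 4 h at 37 °C; supernatant removed, DMSO added, absorbance at 490 nm. IC50 calculated from inhibition ratios.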

Series [2] concerns the target Bcr/Abl fusion protein (Homo sapiens, UniProt P00519, T315I). As to the kind of experiment: Inhibition of BCR/ABL T315I mutant (unknown origin) measured after 60 mins in presence of ATP by ADP-Glo kinase assay. The format is protein assay. (In ADP-Glo the light output rises with the ADP produced.)
In series [3] the target is Bcr/Abl fusion protein (Homo sapiens, UniProt P00519). As to the kind of experiment: Inhibition of wild type BCR/ABL (unknown origin) measured after 60 mins in presence of ATP by ADP-Glo kinase assay. The format is protein assay.
The test system of series [4] is HEK293. Briefly: Cytotoxicity against human HEK293 cells upto 150 uM measured after 48 hrs by MTT assay. The format is cell-based. The note with it: hek293, 48 h. The procedure, abridged: (§2)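 Normal human cells (EA.hy926, Hek293) kept in DMEM + 10% FBS; 2500 cells/well, 12 h preincubation at 37 °C, 5% CO2; compound added at indicated final concentrations for 48 h. MTT at 0.5 mg/mL final for 4 h, formazan dissolved in DMSO, absorbance read at 490 nm.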

The subject of series [5] is K-562R. As to the kind of experiment: Antiproliferative activity against human K562R cells expressing BCR/ABL T315I mutant assessed as growth inhibition measured after 48 hrs by MTT assay. The class given is functional, cell-based. The method, boiled down: as §1
The target of series [6] is Mitogen-activated protein kinase 14 (Homo sapiens, UniProt Q16539). As to the kind of experiment: Inhibition of human recombinant full length N-terminal GST tagged p38alpha expressed in baculovirus infected Sf9 cells using p38 peptide as substrate measured after 60 mins in presence of ATP by ADP-Glo kinase assay. The procedure, abridged: (§3)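 ADP-Glo luminescence format: kinase with substrate/ATP mix and inhibitor in 40 mM Tris pH 7.4, 10 mM MgCl2, 0.1 mg/mL BSA, 1 mM DTT, 60 min at 30 °C. ADP-Glo reagent 40 min at room temperature to stop and deplete ATP, then detection reagent 30 min; luminescence read.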
Chain of Mitogen-activated protein kinase 14 (Q16539 whole entry): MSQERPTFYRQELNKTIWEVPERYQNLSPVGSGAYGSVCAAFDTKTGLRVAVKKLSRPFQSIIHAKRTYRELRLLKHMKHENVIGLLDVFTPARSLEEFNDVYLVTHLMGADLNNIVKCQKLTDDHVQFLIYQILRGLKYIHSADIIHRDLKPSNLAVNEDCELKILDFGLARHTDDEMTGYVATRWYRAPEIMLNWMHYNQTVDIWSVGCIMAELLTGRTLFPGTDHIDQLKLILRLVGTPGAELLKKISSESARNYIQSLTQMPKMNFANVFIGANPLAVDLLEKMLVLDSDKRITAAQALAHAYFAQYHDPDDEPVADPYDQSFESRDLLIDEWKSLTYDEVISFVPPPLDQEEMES

Series [7] concerns the target Bcr/Abl fusion protein (Homo sapiens) (UniProt P00519+P11274). As to the kind of experiment: Inhibition of BCR/ABL phosphorylation in human K562 cells measured after 4 hrs by Western blot analysis. The class given is cell-based. The method, boiled down:
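K562 cells exposed to DMSO vehicle or drug for 4 h, lysed in SDS sample buffer, BCA-normalized; equal protein run on SDS-PAGE, transferred to PVDF, blocked in 5% milk/TBS-0.1% Tween-20. Probed overnight at 4 °C for Bcr-Abl, p-Bcr-Abl, actin; HRP secondaries 2 h at room temperature; ECL detection.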

The target of series [8] is Proto-oncogene tyrosine-protein kinase Src (Homo sapiens, UniProt P12931). As to the kind of experiment: Inhibition of human recombinant full length N-terminal GST tagged SRC expressed in Escherichia coli using KVEKIGEGTYGVVYK-amide as substrate measured after 60 mins in presence of ATP by ADP-Glo kinase assay. The procedure, abridged:
as §3

Series [9] has as its target Tyrosine-protein kinase HCK (Homo sapiens, UniProt P08631). Briefly: Inhibition of human recombinant N-terminal GST tagged HCK (230 to 497 residues) expressed in baculovirus infected Sf9 cells using poly (Glu,Tyr) 4:1 as substrate measured after 60 mins in presence of ATP by ADP-Glo kinase assay. The procedure, abridged: as §3
For series [10], the system named is EA.hy 926. As to the kind of experiment: Cytotoxicity against human EAhy926 cells upto 150 uM measured after 48 hrs by MTT assay. The note with it: ea.hy 926, 48 h. The format is cell-based. The method, boiled down:
as §2

Chain of Tyrosine-protein kinase HCK (P08631 whole entry, the tested form may be a part): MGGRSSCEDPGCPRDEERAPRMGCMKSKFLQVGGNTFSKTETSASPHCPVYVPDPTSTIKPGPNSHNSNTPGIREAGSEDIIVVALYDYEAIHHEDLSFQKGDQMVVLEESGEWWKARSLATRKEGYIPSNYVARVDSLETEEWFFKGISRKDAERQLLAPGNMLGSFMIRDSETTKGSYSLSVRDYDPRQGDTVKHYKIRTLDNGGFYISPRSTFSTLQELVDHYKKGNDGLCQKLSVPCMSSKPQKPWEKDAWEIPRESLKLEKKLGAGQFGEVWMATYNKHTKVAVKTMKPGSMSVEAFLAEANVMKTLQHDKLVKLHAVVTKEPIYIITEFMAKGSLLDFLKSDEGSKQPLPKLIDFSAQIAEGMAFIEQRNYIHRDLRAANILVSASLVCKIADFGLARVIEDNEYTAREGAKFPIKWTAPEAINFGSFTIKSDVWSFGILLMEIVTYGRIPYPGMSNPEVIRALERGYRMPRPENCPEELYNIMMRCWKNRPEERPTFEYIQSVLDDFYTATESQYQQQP
Chain of Proto-oncogene tyrosine-protein kinase Src (P12931 2-536 limits assumed): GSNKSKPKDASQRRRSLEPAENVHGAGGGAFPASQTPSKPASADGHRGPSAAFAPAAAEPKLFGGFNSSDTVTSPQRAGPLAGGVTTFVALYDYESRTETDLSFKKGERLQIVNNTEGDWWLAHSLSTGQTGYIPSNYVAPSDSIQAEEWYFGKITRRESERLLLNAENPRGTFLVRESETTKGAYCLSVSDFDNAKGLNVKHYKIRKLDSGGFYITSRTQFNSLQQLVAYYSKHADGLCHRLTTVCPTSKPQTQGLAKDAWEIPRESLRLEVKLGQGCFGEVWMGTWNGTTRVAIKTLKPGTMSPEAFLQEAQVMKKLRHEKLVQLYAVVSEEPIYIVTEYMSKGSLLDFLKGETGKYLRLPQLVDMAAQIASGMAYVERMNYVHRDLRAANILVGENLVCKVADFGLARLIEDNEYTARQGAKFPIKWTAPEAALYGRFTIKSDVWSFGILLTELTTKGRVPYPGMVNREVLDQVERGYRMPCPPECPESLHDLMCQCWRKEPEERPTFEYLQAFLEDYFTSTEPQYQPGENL

With `CN(C)c1ccc(C(=O)N2CCN(C(=O)c3ccc(-c4cccc5[nH]nc(N)c45)cc3)CC2)cc1`, the 50% inhibitory concentration (IC50) is over 150 µM in [1], 86.1 µM in series [2] and 4.28 µM in [3].
The corresponding values for `Nc1n[nH]c2cc(-c3ccc(C(=O)N4CCN(C(=O)c5ccc(Br)cc5)CC4)cc3)ccc12` are 11.3 µM, 31.9 µM and 6.28 µM.
For `Nc1n[nH]c2cc(-c3ccc(C(=O)NCCNC(=O)c4ccc(Cl)c(C(F)(F)F)c4)cc3)ccc12`, the Activity entry in series [4] and in series [10] was “Non-Toxic” each time. The IC50 in series [1] stood at 1.65 µM; in series [2], 0.17 µM; in series [5] it was 5.42 µM; in [6], 34.5 µM; in series [3], 0.043 µM; in series [8], 15.1 µM. In [9], the IC50 is over 100 µM. The inhibition result in series [7] is “Dose-dependent effect”.
On to `Nc1n[nH]c2cccc(-c3ccc(C(=O)NCCNC(=O)c4ccc(Br)cc4)cc3)c12`, for which the concentration for half-maximal inhibition (IC50) is over 150 µM in [1], 94.8 µM in series [2] and 31.6 µM in series [3].
As to `Cc1ccc(C(=O)NCCNC(=O)c2ccc(-c3cccc4[nH]nc(N)c34)cc2)cc1`, the half-inhibitory concentration (IC50) in series [1] was 5.93 µM.
Turning to `Nc1n[nH]c2cccc(-c3ccc(C(=O)N4CCN(C(=O)c5ccc(F)cc5)CC4)cc3)c12`, the IC50 in series [1] turned out to be 102 µM; in series [2], 20.9 µM; in [3] it was 17.6 µM.
The corresponding values for `Nc1n[nH]c2cccc(-c3ccc(C(=O)NCCNC(=O)c4ccc(Cl)c(C(F)(F)F)c4)cc3)c12` are 17.1 µM, 20 µM and 0.11 µM.
For the compound `Nc1n[nH]c2cccc(-c3ccc(C(=O)N4CCN(C(=O)c5ccc(Cl)c(C(F)(F)F)c5)CC4)cc3)c12`, the IC50 in series [1] was found to be 4.9 µM; in series [2], 2.08 µM; in series [3], 10.7 µM.
The matching figures for `Nc1n[nH]c2cc(-c3ccc(C(=O)N4CCN(C(=O)c5ccc(F)cc5)CC4)cc3)ccc12`: 39.1 µM, 8.6 µM and 2.34 µM.
For `Cc1ccc(C(=O)NCCNC(=O)c2ccc(-c3ccc4c(N)n[nH]c4c3)cc2)cc1`, the half-maximal inhibitory concentration (IC50) in [1] worked out at 1.45 µM; in series [2], 4.3 µM; in series [3], 0.38 µM.
As for `Nc1n[nH]c2cc(-c3ccc(C(=O)NCCNC(=O)c4ccc(Br)cc4)cc3)ccc12`, the IC50 in series [1] came to 14 µM; in series [2] it was 2.68 µM; in [3], 2.16 µM.
Regarding `Cc1ccc(C(=O)N2CCN(C(=O)c3ccc(-c4cccc5[nH]nc(N)c45)cc3)CC2)cc1`, the IC50 in [1] was over 150 µM; in series [2] it was 179 µM; in series [3], 5.85 µM.
For the compound `Nc1n[nH]c2cc(-c3ccc(C(=O)N4CCN(C(=O)c5ccc(Cl)c(C(F)(F)F)c5)CC4)cc3)ccc12`, the figures for the half-maximal inhibitory concentration (IC50) in [1], in series [2] and in series [3] were 4.84 µM, 5.33 µM and 1.99 µM, respectively.
The matching figures for `Nc1n[nH]c2cccc(-c3ccc(C(=O)N4CCN(C(=O)c5ccc(Br)cc5)CC4)cc3)c12`: 9.25 µM, 1.5 µM and 7.12 µM.
On to `Cc1ccc(NC(=O)c2ccc(CN3CCN(C)CC3)cc2)cc1Nc1nccc(-c2cccnc2)n1` [IMATINIB], for which the values for the half-maximal inhibitory concentration (IC50) in series [1] and in series [5] were 4.26 µM and 90 µM, respectively.
For `Nc1n[nH]c2cccc(-c3ccc(C(=O)NCCNC(=O)c4ccc(F)cc4)cc3)c12`, the values for the 50% inhibitory concentration (IC50) in series [1], in series [2] and in series [3] were 9.49 µM, 38.5 µM and 1.35 µM, respectively.
For `CN(C)c1ccc(C(=O)N2CCN(C(=O)c3ccc(-c4ccc5c(N)n[nH]c5c4)cc3)CC2)cc1`, the IC50 is 61.2 µM in series [1], 6.23 µM in series [2] and 2.54 µM in [3].
The corresponding values for `CN(C)c1ccc(C(=O)NCCNC(=O)c2ccc(-c3cccc4[nH]nc(N)c34)cc2)cc1` are over 150 µM, 76.8 µM and 5.75 µM.
With `CN(C)c1ccc(C(=O)NCCNC(=O)c2ccc(-c3ccc4c(N)n[nH]c4c3)cc2)cc1`, the half-maximal inhibitory concentration (IC50) in series [1] is 7.52 µM; in [2] it was 0.29 µM; in series [3] it was 3.45 µM.
The corresponding values for `Cc1ccc(C(=O)N2CCN(C(=O)c3ccc(-c4ccc5c(N)n[nH]c5c4)cc3)CC2)cc1` are 59.3 µM, 3.72 µM and 32.2 µM.
The corresponding values for `Nc1n[nH]c2cc(-c3ccc(C(=O)NCCNC(=O)c4ccc(F)cc4)cc3)ccc12` are 13.4 µM, 61.2 µM and 2.45 µM.
